Data taken from ChEMBL document CHEMBL3120121, “Insights on pregnane-X-receptor modulation. Natural and semisynthetic steroids from Theonella marine sponges” (Eur J Med Chem, 2014).

Legend:
Assay type in all cases: cell-based; call rule not given here
[1] = molecular target: T1, Nuclear receptor subfamily 1 group I member 2 (Homo sapiens, UniProt O75469); assay: Partial agonist activity at human full-length PXR transfected in human HepG2 cells co-transfected with RXR assessed as reversal of rifaximin-induced transactivation at 50 uM after 18 hrs by luciferase reporter gene assay; conditions: hepg2, 18 h
T1 sequence (O75469 whole entry): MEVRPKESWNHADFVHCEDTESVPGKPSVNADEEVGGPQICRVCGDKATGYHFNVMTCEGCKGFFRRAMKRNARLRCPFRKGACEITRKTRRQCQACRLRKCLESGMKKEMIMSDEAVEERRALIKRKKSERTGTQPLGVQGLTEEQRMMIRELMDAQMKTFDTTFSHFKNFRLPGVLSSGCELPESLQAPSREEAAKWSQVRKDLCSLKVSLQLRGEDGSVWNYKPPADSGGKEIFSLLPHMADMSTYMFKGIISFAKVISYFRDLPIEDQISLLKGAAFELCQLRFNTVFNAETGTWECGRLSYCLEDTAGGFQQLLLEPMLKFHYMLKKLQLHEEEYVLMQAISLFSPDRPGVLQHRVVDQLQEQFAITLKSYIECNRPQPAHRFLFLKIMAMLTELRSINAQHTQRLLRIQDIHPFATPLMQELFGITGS
Summary of the method: (§1)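 HepG2 cells cotransfected with pSG5-hPXRT1, pSG5-RXR, pCMV-βgal and pGL3(henance)PXRE reporter. At 24 h post-transfection, primed 18 h with compound at 50 plus rifaximin at 10 (antagonist mode). Luciferase luminescence measured in lysates and normalized to β-galactosidase activity. Significance p < 0.05 vs rifaximin.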

[2] = molecular target: T1, Nuclear receptor subfamily 1 group I member 2; assay: Agonist activity at human full-length PXR transfected in human HepG2 cells co-transfected with pSG5-RXR assessed as induction of transactivation by dual-luciferase reporter gene assay; conditions: for Activity: human, hepg2
Summary of the method: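 HepG2 cells grown at 37 °C in MEM with Earle's salts, 10% FBS, 1% L-glutamine, 1% penicillin/streptomycin, seeded at 5 × 10^4 cells/well. Cotransfected with pSG5-hPXRT1, pSG5-RXR, pGL4.70-Renilla and pGL3(henance)PXRE reporter. Treated with rising concentrations (1, 10, 50) with rifaximin as positive control. Dual-luciferase readout; firefly RLU divided by Renilla RLU; EC50 from concentration–response curve.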

[3] = molecular target: T1, Nuclear receptor subfamily 1 group I member 2; assay: Antagonist activity at human full-length PXR transfected in human HepG2 cells co-transfected with pSG5-RXR assessed as reversal of rifaximin-induced transactivation at 50 uM after 18 hrs by luciferase reporter gene assay; conditions: hepg2, 18 h; summary of the method: as §1
[4] = molecular target: T1, Nuclear receptor subfamily 1 group I member 2; assay: Antagonist activity at human full-length PXR transfected in human HepG2 cells co-transfected with pSG5-RXR assessed as reversal of rifaximin-induced transactivation at 10 to 25 uM after 18 hrs by luciferase reporter gene assay; conditions: hepg2, 18 h
Summary of the method: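 Dose–response antagonism test in a luciferase reporter assay: transfected HepG2 cells received compound at 10, 25 or 50 together with rifaximin 10 to assess reversal of rifaximin-driven PXR transactivation.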

Row | Activity [1] | EC50 [2] [µM] | Activity [2] | Activity [3] | Activity [4] | SMILES
1 | Active | 18 | Dose-dependent effect | – | – | CC(C)[C@H](C)CC[C@@H](C)[C@H]1CCC2=C3CC[C@H]4[C@H](C)[C@H](O)CC[C@]4(C)[C@H]3CC[C@@]21C
2 | Active | – | – | Active | Not Active | CC(C)[C@H](C)CC[C@@H](C)[C@H]1CCC2=C3CC[C@H]4[C@@H](C)[C@@H](O)CC[C@]4(C)[C@H]3CC[C@@]21C
3 | Active | 21 | Dose-dependent effect | – | – | C=C1[C@@H](O)CC[C@@]2(C)[C@H]1CCC1=C3CC[C@H]([C@H](C)CCC=C(C)C)[C@@]3(C)CC[C@@H]12
